# According to paper PMC6447844 (Cancer Science, 2019):
# Read-outs that look alike come from different tables or passages of the source.
# Key:
# [1] = test system: Japanese patients with advanced solid tumors; format: in vivo, human; details: for DLT event: one patient
# Method in brief: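 Open-label phase I at two Japanese centres; oral test compound given q.d. or b.i.d. as capsule or tablet in 28-day cycles, escalated by a 2-parameter Bayesian logistic regression model with overdose control. DLT: grade 3 or 4 AE or abnormal laboratory value (CTCAE v4.0), not attributed to disease, intercurrent illness or co-medication, within the first 28 days. MTD: highest dose not expected to cause DLT in >33% of patients.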
# [2] = test system: MET-dependent (amplified/autocrine) tumor models; details: at tolerable doses; cited from earlier work
# [3] = test system: MET kinase versus other kinases (panel of 57 human kinases); details: cited from earlier work
# [4] = test system: Japanese patients with advanced solid tumors; experiment: Safety assessment; format: in vivo, human
# Method in brief: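 Patients took oral test compound daily (capsule or tablet, q.d. or b.i.d.) in 28-day cycles until progression, intolerable toxicity or withdrawal. AEs graded by CTCAE v4.0, alongside regular laboratory tests, physical examination, vital signs, weight and periodic ECG. Safety set: patients with at least one dose and at least one valid postbaseline safety assessment.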
# [5] = Plasma pharmacokinetics of capmatinib; format: in vivo, human; details: for AUC / Cmax: 400 mg, 400 mg b.i.d., day 15; for AUC: Mean AUCtau; for Cmax: Mean Cmax
# advanced solid tumors = experiment: Tumor assessment by CT/MRI according to RECIST version 1.1; format: in vivo, human; details: investigator assessed; eight of 44 patients
# MET = details: read-out: IC50 (MET, biochemical); cited from earlier work
# [6] = study CINC280X2103; ref data on file; cited from earlier work
# [7] = regardless of relationship, all patients, n = 44
# [8] = regardless of study drug relationship, all patients
# [9] = human, plasma, oral, capsule group
# [10] = human, plasma, oral, tablet group
structure (smiles),measurement,setting,value
CNC(=O)c1ccc(-c2cnc3ncc(Cc4ccc5ncccc5c4)n3n2)cc1F [capmatinib],MTD,[1]; escalated up to 400 mg b.i.d. tablet and 600 mg b.i.d. capsule,not reached
same,DLT event,[1]; 400 mg b.i.d. tablet,grade 3 depression
same,DLT event,[1]; 600 mg b.i.d. capsule,grade 2 suicidal ideation
same,"Highest studied dose determined to be safe, tablet","[1]; tablet formulation, single agent",400 mg b.i.d.
same,Patients permanently discontinued owing to DLT,[1]; two patients,5.1%
same,Effect on MET-dependent tumor models,[2],causes regression
same,selectivity for MET kinase versus other kinases,[3],10 000 fold
same,Patients with one or more dose interruptions,[4]; 21 patients,47.7%
same,AE requiring dose adjustment and/or interruption,[4]; 26 of 44 patients,59.1%
same,Overall tolerability,"[4]; Japanese patients, overall",well tolerated
same,Changes in vital signs and ECG intervals,[4]; all patients,no clinically meaningful changes or trends
same,"Colitis ulcerative, grade 3/4 suspected to be drug-related",[4]; all patients,1 n
same,Decreased appetite requiring dose adjustment and/or interruption,[4]; all patients,6.8%
same,"Decreased appetite, suspected to be drug-related",[4]; all patients,29.5%
same,"Depression, grade 3/4 suspected to be drug-related",[4]; all patients,1 n
same,"Diarrhea, suspected to be drug-related",[4]; all patients,20.5%
same,"Hypophosphatemia, grade 3/4 suspected to be drug-related",[4]; all patients,1 n
same,"Increased ALT and AST, grade 3/4 suspected to be drug-related",[4]; all patients,1 n
same,"Increased GGT, grade 3/4 suspected to be drug-related",[4]; all patients,1 n
same,Increased blood creatinine requiring dose adjustment and/or interruption,[4]; all patients,20.5%
same,"Increased blood creatinine, suspected to be drug-related",[4]; all patients,45.5%
same,"Lung infection, grade 3/4 suspected to be drug-related",[4]; all patients,1 n
same,Nausea requiring dose adjustment and/or interruption,[4]; all patients,13.6%
same,"Nausea, suspected to be drug-related",[4]; all patients,31.8%
same,On-treatment deaths (within 28 days after discontinuation),[4]; all patients,No on‐treatment deaths
same,Patients experiencing one or more AE,[4]; all patients,95.5%
same,QTcB increase from baseline of more than 30 ms,[4]; all patients,three
same,Treatment-emergent prolongation of QTcB of more than 450 ms,[4]; all patients,three
same,Treatment-emergent prolongation of QTcB of more than 480 ms,[4]; all patients,one
same,Vomiting requiring dose adjustment and/or interruption,[4]; all patients,6.8%
same,"Vomiting, suspected to be drug-related",[4]; all patients,29.5%
same,AE leading to discontinuation,"[4]; all patients, n = 44",4 (9.1) n (%)
same,AE requiring dose interruption and/or reduction,"[4]; all patients, n = 44",26 (59.1) n (%)
same,"AE requiring dose interruption and/or reduction, Suspected to be drug-related","[4]; all patients, n = 44",17 (38.6) n (%)
same,All deaths (incl. more than 28 days after discontinuation),"[4]; all patients, n = 44",1 (2.3) n (%)
same,On-treatment deaths (up to 28 d after discontinuation),"[4]; all patients, n = 44",0 n (%)
same,"Patients experiencing ≥1 AE, Suspected to be drug-related","[4]; all patients, n = 44",37 (84.1) n (%)
same,SAE,"[4]; all patients, n = 44",7 (15.9) n (%)
same,"SAE, Suspected to be drug-related","[4]; all patients, n = 44",2 (4.5) n (%)
same,Total number of patients experiencing ≥1 AE,"[4]; all patients, n = 44",42 (95.5) n (%)
same,Discontinuation due to AE (all grades),[4]; four of 44 patients,9.1%
same,AE suspected to be drug-related,"[4]; mainly grade 1/2, 37 patients",84.1%
same,Patients with dose interrupted only once,[4]; nine patients,20.5%
same,Tolerability,[4]; p.o. 400 mg b.i.d. in tablet formulation,well tolerated
same,"Anemia, All grades",[4]; [7],7 (15.9) n (%)
same,"Anemia, Grade 3/4",[4]; [7],0 n (%)
same,"Any AE, All grades",[4]; [7],42 (95.5) n (%)
same,"Any AE, Grade 3/4",[4]; [7],15 (34.1) n (%)
same,"Constipation, All grades",[4]; [7],7 (15.9) n (%)
same,"Constipation, Grade 3/4",[4]; [7],0 n (%)
same,"Decreased appetite, All grades",[4]; [7],18 (40.9) n (%)
same,"Decreased appetite, grade 3/4",[4]; [7],3 (6.8) n (%)
same,"Diarrhea, All grades",[4]; [7],11 (25.0) n (%)
same,"Diarrhea, Grade 3/4",[4]; [7],0 n (%)
same,"Edema peripheral, All grades",[4]; [7],9 (20.5) n (%)
same,"Edema peripheral, Grade 3/4",[4]; [7],1 (2.3) n (%)
same,"Fatigue, All grades",[4]; [7],7 (15.9) n (%)
same,"Fatigue, Grade 3/4",[4]; [7],0 n (%)
same,"Hypoalbuminemia, All grades",[4]; [7],10 (22.7) n (%)
same,"Hypoalbuminemia, grade 3/4",[4]; [7],2 (4.5) n (%)
same,"Increased blood creatinine, All grades",[4]; [7],23 (52.3) n (%)
same,"Increased blood creatinine, Grade 3/4",[4]; [7],0 n (%)
same,"Malaise, All grades",[4]; [7],8 (18.2) n (%)
same,"Malaise, Grade 3/4",[4]; [7],0 n (%)
same,"Nausea, All grades",[4]; [7],21 (47.7) n (%)
same,"Nausea, Grade 3/4",[4]; [7],0 n (%)
same,"Pyrexia, All grades",[4]; [7],8 (18.2) n (%)
same,"Pyrexia, Grade 3/4",[4]; [7],0 n (%)
same,"Vomiting, All grades",[4]; [7],17 (38.6) n (%)
same,"Vomiting, Grade 3/4",[4]; [7],0 n (%)
same,Grade 3/4 AE,"[4]; regardless of study drug relationship, 15 patients",34.1%
same,"Ascites, grade 3/4",[4]; [8],4.5%
same,"Decreased appetite, all grades",[4]; [8],40.9%
same,"Decreased appetite, grade 3/4",[4]; [8],6.8%
same,"Diarrhea, all grades",[4]; [8],25.0%
same,"Hypoalbuminemia, all grades",[4]; [8],22.7%
same,"Hypoalbuminemia, grade 3/4",[4]; [8],4.5%
same,"Hyponatremia, grade 3/4",[4]; [8],9.1%
same,"Hypophosphatemia, grade 3/4",[4]; [8],4.5%
same,"Increased GGT, grade 3/4",[4]; [8],4.5%
same,"Increased blood creatinine, all grades",[4]; [8],52.3%
same,"Nausea, all grades",[4]; [8],47.7%
same,"Peripheral edema, all grades",[4]; [8],20.5%
same,"Vomiting, all grades",[4]; [8],38.6%
same,Grade 3/4 AE suspected to be drug-related,[4]; seven patients,15.9%
same,Patients with one dose reduction,[4]; three patients,6.8%
same,Median Tmax,"[5]; day 15, tablet",1.0 h
same,Tmax,"[5]; human, plasma, oral",1 h
same,AUC,[5]; [9],11000 ng·h/mL
same,AUC,[5]; [10],31400 ng·h/mL
same,Cmax,[5]; [9],1980 ng/mL
same,Cmax,[5]; [10],7570 ng/mL
same,Steady state achieved,[5]; pre-dose concentrations generally stable after day 15,≤ 15 days
same,Best overall response of SD,advanced solid tumors,18.2%
same,IC50,MET,0.13 nM
same,Cmax geometric mean ratio (tablet vs capsule),[6],3.0
